ChEMBL document CHEMBL1146375, “Synthetic studies on novel benzimidazolopeptides with antimicrobial, cytotoxic and anthelmintic potential” (2007)
In brackets after ≈: the same amount, converted by molar mass.

System: Escherichia coli
Assay: Antibacterial activity against Escherichia coli NCIM 2065 after 18 hrs by disc diffusion method
Assay type: functional
Conditions: not given
Outline: (§1)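 Modified Kirby-Bauer disc diffusion. Plates inoculated with spore suspension (about 6 × 10⁴ spores mL^-1). Sterile 6 mm paper discs carried test samples at 10 mg mL^-1; ciprofloxacin disc as reference, DMF disc as negative control. Plates held 18 h at 37 °C. Inhibition zone diameters (mm) averaged over triplicate sets.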

| Structure (SMILES) | inhibition zone (IZ) [mm] |
| --- | --- |
| Cc1cc2nc(-c3ccc(O)c(C(=O)N[C@@H](Cc4c[nH]c5ccccc45)C(=O)N[C@@H](C)C(=O)N[C@@H](Cc4ccc(O)cc4)C(=O)O)c3)[nH]c2cc1C | 18 |

System: Candida albicans
Assay: Antifungal activity against Candida albicans MUCC 29 after 48 hrs by disc diffusion method
Assay type: functional
Conditions: not given
Outline: (§2)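 Agar well diffusion on plates inoculated with spore suspension in normal saline from cultures on Sabouraud's broth. Wells punched and loaded with test samples or griseofulvin at 10 mg mL^-1, with DMSO as negative control. Incubated 48 h at 37 °C.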

| Structure (SMILES) | inhibition zone (IZ) [mm] |
| --- | --- |
| Cc1cc2nc(-c3ccc(O)c(C(=O)N[C@@H](Cc4c[nH]c5ccccc45)C(=O)N[C@@H](C)C(=O)N[C@@H](Cc4ccc(O)cc4)C(=O)O)c3)[nH]c2cc1C | 18 |

System: Escherichia coli
Assay: Antibacterial activity against Escherichia coli NCIM 2065 after 18 hrs by tube dilution method
Assay type: functional
Conditions: NCIM 2065, 18 h

| Structure (SMILES) | MIC [µg/mL] |
| --- | --- |
| Cc1cc2nc(-c3ccc(O)c(C(=O)N[C@@H](Cc4c[nH]c5ccccc45)C(=O)N[C@@H](C)C(=O)N[C@@H](Cc4ccc(O)cc4)C(=O)O)c3)[nH]c2cc1C | 12.5 (≈ 17.8 µM) |

System: Staphylococcus aureus
Assay: Antibacterial activity against Staphylococcus aureus NCIM 2079 after 18 hrs by tube dilution method
Assay type: functional
Conditions: NCIM 2079, 18 h
Outline: (§3)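 Tube dilution MIC. Stock diluted in sterile broth to seven concentrations from 200 to 3.1 […]. Each tube inoculated with one loopful of test bacterium and incubated 18 h at 37 °C. MIC read from presence or absence of growth.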

| Structure (SMILES) | MIC [µg/mL] |
| --- | --- |
| Cc1cc2nc(-c3ccc(O)c(C(=O)N[C@@H](Cc4c[nH]c5ccccc45)C(=O)N[C@@H](C)C(=O)N[C@@H](Cc4ccc(O)cc4)C(=O)O)c3)[nH]c2cc1C | 12.5 (≈ 17.8 µM) |

System: Pontoscolex corethrurus
Assay: Anthelmintic activity against Pontoscolex corethrurus ICARBC 408 assessed as mean death time
Assay type: functional
Conditions: not given
Outline: (§4)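 Earthworms exposed to test suspensions at 2 mg mL−1, prepared by triturating compound with Tween 80 (0.5%) and distilled water, stirring 30 min, then diluting to 0.2% w/v. Mebendazole suspension was made the same way. Death was confirmed by moving worms into 50 °C warm water and looking for movement. Mean death time (min) taken from triplicate sets.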

| Structure (SMILES) | Time [min] |
| --- | --- |
| Cc1cc2nc(-c3ccc(O)c(C(=O)N[C@@H](Cc4c[nH]c5ccccc45)C(=O)N[C@@H](C)C(=O)N[C@@H](Cc4ccc(O)cc4)C(=O)O)c3)[nH]c2cc1C | 29.19 |

System: Microsporum audouinii
Assay: Antifungal activity against Microsporum audouinii MUCC 545 after 48 hrs by tube dilution method
Assay type: functional
Conditions: not given
Outline: (§5)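 Tube dilution MIC as for bacteria (seven concentrations, 200–3.1 […]), with DMSO in place of DMF. Tubes inoculated with fungal culture and incubated 48 h at 37 °C. MIC read from presence or absence of growth.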

| Structure (SMILES) | MIC [µg/mL] |
| --- | --- |
| Cc1cc2nc(-c3ccc(O)c(C(=O)N[C@@H](Cc4c[nH]c5ccccc45)C(=O)N[C@@H](C)C(=O)N[C@@H](Cc4ccc(O)cc4)C(=O)O)c3)[nH]c2cc1C | 12.5 (≈ 17.8 µM) |

System: Staphylococcus aureus
Assay: Antibacterial activity against Staphylococcus aureus NCIM 2079 after 18 hrs by disc diffusion method
Assay type: functional
Conditions: not given
Outline: as §1

| Structure (SMILES) | inhibition zone (IZ) [mm] |
| --- | --- |
| Cc1cc2nc(-c3ccc(O)c(C(=O)N[C@@H](Cc4c[nH]c5ccccc45)C(=O)N[C@@H](C)C(=O)N[C@@H](Cc4ccc(O)cc4)C(=O)O)c3)[nH]c2cc1C | 11 |

System: Trichophyton benhamiae
Assay: Antifungal activity against Trichophyton mentagrophytes MUCC 665 after 48 hrs by tube dilution method
Assay type: functional, Arthroderma benhamiae
Conditions: not given
Outline: as §5

| Structure (SMILES) | MIC [µg/mL] |
| --- | --- |
| Cc1cc2nc(-c3ccc(O)c(C(=O)N[C@@H](Cc4c[nH]c5ccccc45)C(=O)N[C@@H](C)C(=O)N[C@@H](Cc4ccc(O)cc4)C(=O)O)c3)[nH]c2cc1C | 6 (≈ 8.54 µM) |

System: Pontoscolex corethrurus
Assay: Anthelmintic activity against Pontoscolex corethrurus ICARBC 408 assessed as mean paralyzing time
Assay type: functional
Conditions: not given
Outline: (§6)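 Earthworms exposed to test suspensions at 2 mg mL^-1 (0.2% w/v), made by triturating compound with Tween 80 (0.5%) and distilled water, then mechanically stirred 30 min. Mebendazole suspension prepared alike as reference. Paralysis and death times recorded; death confirmed by no movement in 50 °C water. Means from triplicate sets.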

| Structure (SMILES) | Time [min] |
| --- | --- |
| Cc1cc2nc(-c3ccc(O)c(C(=O)N[C@@H](Cc4c[nH]c5ccccc45)C(=O)N[C@@H](C)C(=O)N[C@@H](Cc4ccc(O)cc4)C(=O)O)c3)[nH]c2cc1C | 17.02 |

System: Trichophyton benhamiae
Assay: Antifungal activity against Trichophyton mentagrophytes MUCC 665 after 48 hrs by disc diffusion method
Assay type: functional, Arthroderma benhamiae
Conditions: not given
Outline: as §2

| Structure (SMILES) | inhibition zone (IZ) [mm] |
| --- | --- |
| Cc1cc2nc(-c3ccc(O)c(C(=O)N[C@@H](Cc4c[nH]c5ccccc45)C(=O)N[C@@H](C)C(=O)N[C@@H](Cc4ccc(O)cc4)C(=O)O)c3)[nH]c2cc1C | 15 |

System: not listed separately
Assay: Anthelmintic activity against Megascoplex konkanensis ICARBC 211 assessed as mean paralyzing time
Assay type: functional
Conditions: not given
Outline: as §6

| Structure (SMILES) | TIME [h] |
| --- | --- |
| Cc1cc2nc(-c3ccc(O)c(C(=O)N[C@@H](Cc4c[nH]c5ccccc45)C(=O)N[C@@H](C)C(=O)N[C@@H](Cc4ccc(O)cc4)C(=O)O)c3)[nH]c2cc1C | 0.224 |

System: Eudrilus
Assay: Anthelmintic activity against Eudrilus sp. assessed as mean paralyzing time
Assay type: functional
Conditions: not given
Outline: as §6

| Structure (SMILES) | Time [min] |
| --- | --- |
| Cc1cc2nc(-c3ccc(O)c(C(=O)N[C@@H](Cc4c[nH]c5ccccc45)C(=O)N[C@@H](C)C(=O)N[C@@H](Cc4ccc(O)cc4)C(=O)O)c3)[nH]c2cc1C | 13.25 |

System: Pseudomonas aeruginosa
Assay: Antibacterial activity against Pseudomonas aeruginosa NCIM 2034 after 18 hrs by tube dilution method
Assay type: functional
Conditions: NCIM 2034, 18 h
Outline: as §3

| Structure (SMILES) | MIC [µg/mL] |
| --- | --- |
| Cc1cc2nc(-c3ccc(O)c(C(=O)N[C@@H](Cc4c[nH]c5ccccc45)C(=O)N[C@@H](C)C(=O)N[C@@H](Cc4ccc(O)cc4)C(=O)O)c3)[nH]c2cc1C | 6 (≈ 8.54 µM) |

System: Aspergillus niger
Assay: Antifungal activity against Aspergillus niger MUCC 177 after 48 hrs by disc diffusion method
Assay type: functional
Conditions: not given
Outline: as §2

| Structure (SMILES) | inhibition zone (IZ) [mm] |
| --- | --- |
| Cc1cc2nc(-c3ccc(O)c(C(=O)N[C@@H](Cc4c[nH]c5ccccc45)C(=O)N[C@@H](C)C(=O)N[C@@H](Cc4ccc(O)cc4)C(=O)O)c3)[nH]c2cc1C | 17 |

System: not listed separately
Assay: Anthelmintic activity against Megascoplex konkanensis ICARBC 211 assessed as mean death time
Assay type: functional
Conditions: not given
Outline: as §6

| Structure (SMILES) | TIME [h] |
| --- | --- |
| Cc1cc2nc(-c3ccc(O)c(C(=O)N[C@@H](Cc4c[nH]c5ccccc45)C(=O)N[C@@H](C)C(=O)N[C@@H](Cc4ccc(O)cc4)C(=O)O)c3)[nH]c2cc1C | 0.377 |

System: Microsporum audouinii
Assay: Antifungal activity against Microsporum audouinii MUCC 545 after 48 hrs by disc diffusion method
Assay type: functional
Conditions: not given
Outline: as §2

| Structure (SMILES) | inhibition zone (IZ) [mm] |
| --- | --- |
| Cc1cc2nc(-c3ccc(O)c(C(=O)N[C@@H](Cc4c[nH]c5ccccc45)C(=O)N[C@@H](C)C(=O)N[C@@H](Cc4ccc(O)cc4)C(=O)O)c3)[nH]c2cc1C | 12 |

System: Candida albicans
Assay: Antifungal activity against Candida albicans MUCC 29 after 48 hrs by tube dilution method
Assay type: functional
Conditions: not given
Outline: as §5

| Structure (SMILES) | MIC [µg/mL] |
| --- | --- |
| Cc1cc2nc(-c3ccc(O)c(C(=O)N[C@@H](Cc4c[nH]c5ccccc45)C(=O)N[C@@H](C)C(=O)N[C@@H](Cc4ccc(O)cc4)C(=O)O)c3)[nH]c2cc1C | 6 (≈ 8.54 µM) |

System: Eudrilus
Assay: Anthelmintic activity against Eudrilus sp. assessed as mean death time
Assay type: functional
Conditions: not given
Outline: as §4

| Structure (SMILES) | Time [min] |
| --- | --- |
| Cc1cc2nc(-c3ccc(O)c(C(=O)N[C@@H](Cc4c[nH]c5ccccc45)C(=O)N[C@@H](C)C(=O)N[C@@H](Cc4ccc(O)cc4)C(=O)O)c3)[nH]c2cc1C | 23.98 |

System: Pseudomonas aeruginosa
Assay: Antibacterial activity against Pseudomonas aeruginosa NCIM 2034 after 18 hrs by disc diffusion method
Assay type: functional
Conditions: not given
Outline: as §1

| Structure (SMILES) | inhibition zone (IZ) [mm] |
| --- | --- |
| Cc1cc2nc(-c3ccc(O)c(C(=O)N[C@@H](Cc4c[nH]c5ccccc45)C(=O)N[C@@H](C)C(=O)N[C@@H](Cc4ccc(O)cc4)C(=O)O)c3)[nH]c2cc1C | 22 |

System: Bacillus subtilis
Assay: Antibacterial activity against Bacillus subtilis NCIM 2063 after 18 hrs by tube dilution method
Assay type: functional
Conditions: NCIM 2063, 18 h
Outline: as §3

| Structure (SMILES) | MIC [µg/mL] |
| --- | --- |
| Cc1cc2nc(-c3ccc(O)c(C(=O)N[C@@H](Cc4c[nH]c5ccccc45)C(=O)N[C@@H](C)C(=O)N[C@@H](Cc4ccc(O)cc4)C(=O)O)c3)[nH]c2cc1C | 12.5 (≈ 17.8 µM) |

System: Bacillus subtilis
Assay: Antibacterial activity against Bacillus subtilis NCIM 2063 after 18 hrs by disc diffusion method
Assay type: functional
Conditions: not given
Outline: as §1

| Structure (SMILES) | inhibition zone (IZ) [mm] |
| --- | --- |
| Cc1cc2nc(-c3ccc(O)c(C(=O)N[C@@H](Cc4c[nH]c5ccccc45)C(=O)N[C@@H](C)C(=O)N[C@@H](Cc4ccc(O)cc4)C(=O)O)c3)[nH]c2cc1C | 16 |
